Dynein transport: dynein cargo transport inhibition. 3617.4 mouse cells, GR-EGFP nuclear translocation imaging; test concentration mostly 20 µM; stimulated with dexamethasone, 1 µM; active compounds read low. z-score, hits read low. 220,000 tested, 0.47% active. AID 1381;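 active = plate z-score of nuclear minus cytoplasmic receptor signal below a set negative limit, without overly bright fluorescence or cell loss, cut at about -3.5 in these data, passing the limit was not always enough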;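 also: z-score of nuclear minus cytoplasmic ring GR-EGFP intensity difference per well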
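Buffer or medium: tetracycline-free induction medium containing charcoal-stripped FBS / Reagent: dexamethasone agonist, 1.0 µM final, for 30 min / Technique: automated 10x imaging of fixed Hoechst-stained cells / Times: induction 48 h, compound 1 h, agonist 30 min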
TLR9-MyD88 inh: TLR9-MyD88 interaction inhibition; 340,000 tested, 0.21% active; AID 504734; inhibition, % at 4.98 µM; CHO BLA complementation TLR9-MyD88, CCF4 FRET ratio; Q9NR96+Q99836;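 active = inhibition above the mean over all tested compounds plus 3 SD, cut at about 21% in these data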;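 also: 0% = DMSO only wells and 100% = clavulanate BLA inhibitor control wells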
NOD2 RIPK2 PPI: inhibitors of human NOD2-RIPK2 interaction. O43353. CHO BLA complementation NOD2-RIPK2, CCF4 ratio. inhibition, % at 4.98 µM. 360,000 tested, 0.38% active; in the data active = inhibition above about 21%;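 also: 0% = vehicle only and 100% = reference blocker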
Beta2AR agonist: human beta-2 adrenergic receptor agonism by FAP; P07550; Am2.2-beta2AR cells, FAP receptor internalization, flow cytometry; response, % (concentration not given with the values); 340,000 tested, 0.43% active; AID 504454;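 active = response above a set limit, near 3 SD of response in nonfluorescent compounds, cut at about 42% in these data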
TLR4 MyD88 comp: TLR4-MyD88 interaction inhibition in cells. inhibition, % at 8.4 µM. HeLa CL3-4 TLR4/MyD88 BLA complementation, FRET ratio. O00206+Q99836. 200,000 tested, 0.18% active. AID 861; in the data active = inhibition above about 25%;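 also: 0% = vehicle and 100% = reference inhibitor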
Target sequence (O00206 whole entry, looked up): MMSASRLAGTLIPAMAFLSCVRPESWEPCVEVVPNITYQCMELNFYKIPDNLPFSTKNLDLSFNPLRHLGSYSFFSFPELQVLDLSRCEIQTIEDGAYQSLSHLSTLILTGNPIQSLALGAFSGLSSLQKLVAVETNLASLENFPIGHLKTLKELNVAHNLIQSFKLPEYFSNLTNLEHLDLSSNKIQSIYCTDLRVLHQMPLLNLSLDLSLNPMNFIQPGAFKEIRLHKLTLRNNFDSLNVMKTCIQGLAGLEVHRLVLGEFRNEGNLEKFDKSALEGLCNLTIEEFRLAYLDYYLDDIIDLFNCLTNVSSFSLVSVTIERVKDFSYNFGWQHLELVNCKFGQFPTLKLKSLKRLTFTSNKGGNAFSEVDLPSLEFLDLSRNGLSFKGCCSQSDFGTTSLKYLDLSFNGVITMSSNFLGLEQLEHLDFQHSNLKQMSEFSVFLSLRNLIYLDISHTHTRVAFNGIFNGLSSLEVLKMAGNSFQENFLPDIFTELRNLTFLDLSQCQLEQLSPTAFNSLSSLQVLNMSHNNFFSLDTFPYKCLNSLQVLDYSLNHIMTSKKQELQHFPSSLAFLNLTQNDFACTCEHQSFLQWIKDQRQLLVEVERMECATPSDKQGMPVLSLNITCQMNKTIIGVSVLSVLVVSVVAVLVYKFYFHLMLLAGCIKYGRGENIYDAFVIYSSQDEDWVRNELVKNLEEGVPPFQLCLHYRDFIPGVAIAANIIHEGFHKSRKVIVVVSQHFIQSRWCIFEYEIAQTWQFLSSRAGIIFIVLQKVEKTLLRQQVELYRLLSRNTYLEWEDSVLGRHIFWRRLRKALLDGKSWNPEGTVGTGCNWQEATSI
Target sequence (Q99836 whole entry, looked up): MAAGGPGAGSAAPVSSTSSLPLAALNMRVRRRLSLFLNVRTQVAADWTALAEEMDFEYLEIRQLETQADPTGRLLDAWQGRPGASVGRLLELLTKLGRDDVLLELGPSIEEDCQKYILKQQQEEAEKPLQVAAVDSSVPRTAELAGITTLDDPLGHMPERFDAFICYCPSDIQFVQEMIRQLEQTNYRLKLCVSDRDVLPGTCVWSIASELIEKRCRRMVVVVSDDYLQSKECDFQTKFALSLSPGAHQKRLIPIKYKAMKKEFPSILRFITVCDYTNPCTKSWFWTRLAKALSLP
ABHD5 PLIN5 PPI: inhibitors of human ABHD5-perilipin-5 interaction; Split G. princeps luciferase complementation, luminescence, 4 h; inhibition, % at 4 µM; Q00G26+Q8WTS1; 360,000 tested, 0.78% active; AID 602281;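 active = inhibition above the mean inhibition across every tested compound plus 3 SD, cut at about 22% in these data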;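 also: 0% = DMSO only wells and the 100% control is not disclosed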
B2AR ag CP1: human beta-2 adrenergic receptor agonism, cherry pick; 1,100 tested, 25% active; percent response (surface receptor), % at 10 µM; shares compounds with Beta2AR agonist; Am2.2-beta2AR cells, FAP surface receptor, flow cytometry; active compounds read low;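 active = surface receptor percent response at or below 58%, roughly 3 SD from nonfluorescent compounds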
FAP fluor counter: counter-screen for beta-2AR agonists: fluorescence in Am2.2 cells | shares compounds with Beta2AR agonist | 1,100 tested, under 10 active | FAP fluorogen flow cytometry, fluorescence counterscreen; active compounds read low | calls only at 10 µM;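 active = percent response below a set limit in fluorescence channel 1 and below 50% in channel 8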
TLR9-MyD88 conf: confirmation of human TLR9-MyD88 binding inhibitors | shares compounds with TLR9-MyD88 inh | CHO TLR9/MyD88 BLA complementation, CCF4 FRET ratio | inhibition, % at 4.98 µM | 680 tested, 51% active;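 active = mean inhibition across three repeats above about 21% taken from the earlier screen, limit read from the data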;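 also: blue over green emission ratio reports constitutive TLR9 MyD88 association via BLA complementation; 0% = DMSO vehicle wells and 100% = clavulanate BLA inhibitor wells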
BLA counter-1: beta-lactamase reporter inhibition, counter-screen artifact; shares compounds with TLR9-MyD88 inh; CHO-BLA cells, CCF4 FRET ratio, BLA reporter; inhibition, % at 4.98 µM; 680 tested, 7% active;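 active = mean inhibition above a 50% cutoff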;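 also: counterscreen of TLR9-MyD88 hits on CMV-driven BLA in CHO-K1 cells; 0% = DMSO alone and 100% = clavulanate blocking BLA; higher means less blue over green ratio so more BLA blockade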
TLR9 CHO cytotox: counter-screen for TLR9-MyD88 inhibitors: cytotoxicity in CHO cells; 680 tested, 39% active; inhibition, % at 4.98 µM; luminescence; shares compounds with TLR9-MyD88 inh; in the data active = inhibition above about 11%
NOD2-RIPK2 conf: NOD2-RIPK2 interaction inhibition confirmed; CHO cells, NOD2-RIPK2 BLA complementation, CCF4 FRET; 1,200 tested, 70% active; shares compounds with NOD2 RIPK2 PPI; inhibition, % at 4.98 µM;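 active = mean inhibition across replicates above a set limit taken from the earlier primary screen, cut at about 21% in these data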;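 also: 0% = DMSO-only wells and the high end = clavulanate BLA-blocked wells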
BLA counter-2: NOD2-RIPK2 counterscreen BLA reporter activity. shares compounds with NOD2 RIPK2 PPI. AID 624371. inhibition, % at 4.98 µM. 1,200 tested, 57% active. CHO BLA reporter, CCF4 FRET ratio;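 active = mean inhibition above the low-control mean inhibition plus three low-control SD, cut at about 11% in these data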;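 also: 0% = DMSO only wells and 100% = clavulanate high control wells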
The depositor's hits bear a star; i = inactive; . = no result shown. Rows were chosen to be rich in hits. Some 1.6% of all compounds tested hit in one or more screens of this group.

SMILES	Dynein transport	TLR9-MyD88 inh	NOD2 RIPK2 PPI	Beta2AR agonist	TLR4 MyD88 comp	ABHD5 PLIN5 PPI	TLR9-MyD88 conf	BLA counter-1	TLR9 CHO cytotox	others
O=C(CSc1ccc(Cl)cc1)Nc1ccccc1N1CCN(C(=O)c2ccccc2)CC1	-0.46	5	0	43*	5	-6	.	.	.	B2AR ag CP1=65;FAP fluor counter=i
CCn1c(/C=C/c2cc[n+](C)cc2)nc2ccccc21	.	24*	17	-6	.	8	12	15	-1
CC(C)(NC(=O)NC(CO)c1ccccc1)c1cccc(C(C)(C)NC(=O)NC(CO)c2ccccc2)c1 (configuration not stated)	.	2	-6	-8	.	0	.	.	.	B2AR ag CP1=110;FAP fluor counter=i
Cc1ccc(S(=O)(=O)c2ccc([N+](=O)[O-])o2)cc1	.	44*	93*	86*	.	85*	51*	19	99*	B2AR ag CP1=16*;FAP fluor counter=i
O=[N+]([O-])c1ccc(Sc2nc3ccccc3o2)c([N+](=O)[O-])c1	-1.8	7	30*	74*	2	16	.	.	.	B2AR ag CP1=71;FAP fluor counter=i;NOD2-RIPK2 conf=60*;BLA counter-2=-1
CC(OC(=O)/C(C#N)=C/c1ccc(N(C)C)cc1)C(=O)NCc1ccco1 (configuration not stated)	.	24*	4	2	.	4	8	9	-4
O=C1Cc2ccccc2C(=O)N1c1ccccc1	.	31*	-7	6	.	7	42*	46	6
CCOC(=O)c1ccc(NC(=O)Nc2ccon2)cc1	-0.61	11	22*	44*	.	-3	.	.	.	B2AR ag CP1=61;FAP fluor counter=i;NOD2-RIPK2 conf=21*;BLA counter-2=-2
Cc1ccc(C(=O)OCC(=O)Nc2cccc(S(=O)(=O)N3CCCCC3)c2)s1	.	-4	-1	.	.	-8	.	.	.
COc1ccc(NS(=O)(=O)c2cc(NC(=O)c3nc4nc(C)cc(C)n4n3)ccc2C)cc1	-0.35	9	-16	-2	7	1	.	.	.	B2AR ag CP1=133;FAP fluor counter=i
O=C1CCc2cc(NS(=O)(=O)c3cc(F)ccc3F)cc3c2N1CC3	.	3	2	-4	.	-2	.	.	.
CCOc1cc(C2NN=C(c3ccc(C)cc3)S2)ccc1O (configuration not stated)	-0.27	21*	15	-4	6	-4	11	10	10
Cc1cccc(OCCNc2cc(N3CCN(C)CC3)ccc2[N+](=O)[O-])c1	0.14	4	-8	8	12	12	.	.	.
O=C(NCc1cccc(F)c1)c1cccc2c1C(=O)c1ccc(N3CCC(Cc4ccccc4)CC3)cc1S2(=O)=O	.	50*	21*	-36	.	-4	44*	46	7
CCOC(=O)[C@H]1[C@H]2COc3ccc(C)cc3[C@@H]2N2C(=O)CN(Cc3ccco3)C(=O)[C@@]12C	.	22*	3	-8	.	3	4	1	0
OC(c1ccc(Cl)cc1)c1ncc(-c2cccc(C(F)(F)F)c2)[nH]1 (configuration not stated)	.	.	0	.	.	-17	.	.	.
COc1ccc(N2CCN(C(=O)CN3C(=O)NC4(CCCc5ccccc54)C3=O)CC2)cc1 (configuration not stated)	.	-3	1	0	.	3	.	.	.
CCOc1ccc(CNC(=O)C2CCN(c3nnc(C)c4c(C)n(-c5ccc(C)cc5)nc34)CC2)cc1	.	7	36*	55*	.	10	.	.	.	B2AR ag CP1=95;FAP fluor counter=i;NOD2-RIPK2 conf=48*;BLA counter-2=19*
O=[N+]([O-])c1ccccc1N/N=C/c1c[nH]c2ccccc12	-0.68	-6	-7	2	-16	11	.	.	.
Cc1[nH]n(C(N)=S)c(=O)c1N=Nc1ccc2ccccc2c1	-0.7	1	0	-3	0	2	.	.	.
CC1(C)N=C(c2ccccc2)C(c2ccccc2)=N1	.	-12	0	-1	.	-3	.	.	.
O=C1c2ccccc2NC(c2ccc(-c3ccc(C(F)(F)F)cc3)o2)N1O (configuration not stated)	.	24*	4	-11	.	6	4	5	41*
CCNC(=O)C1CCCN(C(=O)c2cccc(C#N)c2)CC1 (configuration not stated)	.	.	-5	.	.	5	.	.	.
COc1cc(/C=C/C(=O)O)cc(S(=O)(=O)NCc2ccc3c(c2)OCO3)c1OC	-0.33	21*	-7	2	1	2	3	0	-5
CCC1=Nc2cc(C(=O)NCCN3CCOCC3)ccc2Sc2ccccc21	.	7	1	-2	.	8	.	.	.
SMILES	Dynein transport	TLR9-MyD88 inh	NOD2 RIPK2 PPI	Beta2AR agonist	TLR4 MyD88 comp	ABHD5 PLIN5 PPI	TLR9-MyD88 conf	BLA counter-1	TLR9 CHO cytotox	others
O=C(COC(=O)/C=C/c1ccc(Cl)cc1)Nc1ccc2[nH]c(=O)[nH]c2c1	.	23*	2	-7	.	-1	9	5	13*
CCC/C(C#Cc1ccc(N(C)C)cc1)=C1/c2ccccc2C(=O)N1c1ccccc1	.	29*	40*	-183	.	-3	56*	57*	3	NOD2-RIPK2 conf=49*;BLA counter-2=60*
O=C(O)c1ccccc1Nc1ccc([N+](=O)[O-])cc1	0.17	13	17	10	-7	-7	.	.	.
COc1ccc(NC(=O)c2sc(=O)n(Cc3ccc(F)c(Cl)c3)c2C)cc1OC	.	.	10	.	.	7	.	.	.
Cc1ccc(S(=O)(=O)Nc2cccc3cccnc23)cc1	0.47	36*	38*	45*	17	0	.	.	.	B2AR ag CP1=87;FAP fluor counter=i;NOD2-RIPK2 conf=59*;BLA counter-2=25*
CCN(CC)c1ccc(-c2nn3c(-c4ccccc4OC)nnc3s2)cc1	-0.4	-4	23*	42*	-9	-3	.	.	.	B2AR ag CP1=81;FAP fluor counter=i;NOD2-RIPK2 conf=14;BLA counter-2=-7
CC(C)NC(=O)N1Cc2cc(C(=O)NC3CCCCC3)nc(-c3cccc(-c4cccnc4)c3)c2[C@@H]1CCO	.	.	-6	.	.	-1	.	.	.
CCOc1ccccc1CNC(=O)C1CCN(c2nnc(C)c3c(C)n(-c4ccc(C)cc4)nc23)CC1	.	-6	37*	53*	.	17	.	.	.	B2AR ag CP1=24*;FAP fluor counter=i;NOD2-RIPK2 conf=35*;BLA counter-2=12*

Screening results: PubChem BioAssay, several laboratories
